This note sets out measurements from the M2OR odorant receptor database.

Each structure is given as a SMILES string. Where a chain is given by its changes, count along the chain named.

What all share (settings): stereoisomer not certain
Assay [1] deals with T1, OR2F1 (Homo sapiens) (UniProt Q13607).
T1 sequence (whole entry): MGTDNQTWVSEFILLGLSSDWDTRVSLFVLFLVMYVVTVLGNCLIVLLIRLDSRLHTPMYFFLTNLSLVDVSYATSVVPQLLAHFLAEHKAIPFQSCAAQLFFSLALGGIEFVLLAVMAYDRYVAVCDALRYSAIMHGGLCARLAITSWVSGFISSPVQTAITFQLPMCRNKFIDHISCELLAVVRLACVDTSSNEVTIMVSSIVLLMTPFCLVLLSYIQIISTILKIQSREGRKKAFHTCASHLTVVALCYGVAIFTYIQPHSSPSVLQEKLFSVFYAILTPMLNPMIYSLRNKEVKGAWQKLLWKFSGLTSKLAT
Summed up: (§1)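 Whether a receptor–molecule pair is responsive (active) rests on the original authors' judgment that its measured signal was statistically different from baseline. Pairs without that judgment are non-responsive (inactive). Sources used varied assay methods, commonly transient luciferase assays in mammalian cell lines.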

Assay [2] addresses T2, OR2F2 (Homo sapiens) (UniProt O95006).
T2 sequence (whole entry): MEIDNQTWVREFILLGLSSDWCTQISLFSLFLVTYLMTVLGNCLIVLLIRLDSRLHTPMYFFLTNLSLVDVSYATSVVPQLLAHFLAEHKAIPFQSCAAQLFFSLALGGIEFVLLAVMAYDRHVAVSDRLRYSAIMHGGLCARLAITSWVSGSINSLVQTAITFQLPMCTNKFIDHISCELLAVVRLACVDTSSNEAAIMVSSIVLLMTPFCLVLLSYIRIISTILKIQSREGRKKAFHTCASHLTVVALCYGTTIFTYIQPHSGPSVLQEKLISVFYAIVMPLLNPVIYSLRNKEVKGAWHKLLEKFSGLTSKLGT
In a few lines:
as §1

The target in assay [3] is T3, OR2G2 (Homo sapiens) (UniProt Q8NGZ5).
T3 sequence (whole entry): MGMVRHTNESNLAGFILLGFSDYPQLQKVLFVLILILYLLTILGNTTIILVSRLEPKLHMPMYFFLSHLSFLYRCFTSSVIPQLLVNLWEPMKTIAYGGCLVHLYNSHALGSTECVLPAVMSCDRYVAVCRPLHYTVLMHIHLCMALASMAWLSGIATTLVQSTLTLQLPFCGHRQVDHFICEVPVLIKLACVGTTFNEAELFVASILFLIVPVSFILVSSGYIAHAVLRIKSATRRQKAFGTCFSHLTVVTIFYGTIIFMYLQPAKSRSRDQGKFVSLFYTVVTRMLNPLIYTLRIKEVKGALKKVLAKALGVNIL
Summed up:
as §1

Assay [4] deals with T4, OR2G3 (Homo sapiens) (UniProt Q8NGZ4).
T4 sequence (whole entry): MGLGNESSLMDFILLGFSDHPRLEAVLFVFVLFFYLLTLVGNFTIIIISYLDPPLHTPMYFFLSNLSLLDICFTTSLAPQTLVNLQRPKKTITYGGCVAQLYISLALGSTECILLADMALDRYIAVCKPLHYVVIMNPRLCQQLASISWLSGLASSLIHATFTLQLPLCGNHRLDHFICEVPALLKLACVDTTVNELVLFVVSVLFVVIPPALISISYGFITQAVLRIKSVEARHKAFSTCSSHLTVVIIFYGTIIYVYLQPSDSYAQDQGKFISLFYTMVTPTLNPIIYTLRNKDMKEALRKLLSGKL
In a few lines:
as §1

Assay [5] deals with T5, OR2G6 (Homo sapiens) (UniProt Q5TZ20).
T5 sequence (whole entry): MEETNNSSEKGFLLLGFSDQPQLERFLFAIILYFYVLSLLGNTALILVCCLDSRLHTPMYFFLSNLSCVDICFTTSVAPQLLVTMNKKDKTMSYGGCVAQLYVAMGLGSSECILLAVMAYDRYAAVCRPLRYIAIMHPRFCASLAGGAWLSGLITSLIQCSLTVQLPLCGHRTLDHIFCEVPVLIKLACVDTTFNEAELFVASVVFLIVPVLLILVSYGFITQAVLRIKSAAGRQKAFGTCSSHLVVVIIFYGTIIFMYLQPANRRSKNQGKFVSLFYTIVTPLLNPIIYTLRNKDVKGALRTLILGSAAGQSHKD
In a few lines:
as §1

Assay [6] concerns the target T6, OR2H1 (Homo sapiens) (UniProt Q9GZK4).
T6 sequence (whole entry): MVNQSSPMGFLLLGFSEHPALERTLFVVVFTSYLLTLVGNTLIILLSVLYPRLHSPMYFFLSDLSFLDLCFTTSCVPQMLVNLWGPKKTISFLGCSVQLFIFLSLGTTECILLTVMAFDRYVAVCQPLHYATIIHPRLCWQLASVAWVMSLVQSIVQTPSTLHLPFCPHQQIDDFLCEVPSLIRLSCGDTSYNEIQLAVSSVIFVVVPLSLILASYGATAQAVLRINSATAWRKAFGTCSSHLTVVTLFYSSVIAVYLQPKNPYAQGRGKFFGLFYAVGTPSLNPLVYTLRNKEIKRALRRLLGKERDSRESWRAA
In a few lines:
as §1

Assay [7] has as its target T7, OR2H2 (Homo sapiens) (UniProt O95918).
T7 sequence (whole entry): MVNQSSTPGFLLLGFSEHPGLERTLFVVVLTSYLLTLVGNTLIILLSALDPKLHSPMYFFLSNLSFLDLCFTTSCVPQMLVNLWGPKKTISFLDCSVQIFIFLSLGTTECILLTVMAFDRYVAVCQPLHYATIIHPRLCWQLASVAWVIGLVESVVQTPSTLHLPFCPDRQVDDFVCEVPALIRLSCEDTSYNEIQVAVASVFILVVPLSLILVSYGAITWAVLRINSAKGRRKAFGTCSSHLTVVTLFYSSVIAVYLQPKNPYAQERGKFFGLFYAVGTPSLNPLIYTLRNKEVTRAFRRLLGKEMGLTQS
Summed up: as §1

In assay [8] the target is T8, OR2J1 (Homo sapiens) (UniProt Q9GZK6).
T8 sequence (whole entry): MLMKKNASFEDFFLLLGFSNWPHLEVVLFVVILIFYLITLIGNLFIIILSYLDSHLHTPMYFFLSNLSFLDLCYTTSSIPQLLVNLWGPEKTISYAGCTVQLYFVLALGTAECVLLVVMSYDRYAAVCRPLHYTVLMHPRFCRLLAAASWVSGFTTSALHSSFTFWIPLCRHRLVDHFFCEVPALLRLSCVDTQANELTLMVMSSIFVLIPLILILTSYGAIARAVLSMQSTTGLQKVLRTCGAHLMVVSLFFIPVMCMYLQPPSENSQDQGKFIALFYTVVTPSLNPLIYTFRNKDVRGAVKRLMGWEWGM
Summed up:
as §1

Assay [9] deals with T9, OR2J2 (Homo sapiens) (UniProt O76002).
T9 sequence (whole entry): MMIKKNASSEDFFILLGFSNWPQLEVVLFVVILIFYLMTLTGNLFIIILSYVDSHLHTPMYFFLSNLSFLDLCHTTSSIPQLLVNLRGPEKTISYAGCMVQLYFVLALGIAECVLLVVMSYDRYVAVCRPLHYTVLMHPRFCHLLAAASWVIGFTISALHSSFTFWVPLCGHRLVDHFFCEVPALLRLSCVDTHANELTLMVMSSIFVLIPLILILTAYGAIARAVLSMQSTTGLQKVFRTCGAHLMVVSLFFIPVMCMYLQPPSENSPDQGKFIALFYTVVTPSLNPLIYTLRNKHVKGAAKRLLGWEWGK
In a few lines:
as §1

Assay [10] deals with T10, OR2J3 (Homo sapiens) (UniProt O76001).
T10 sequence (whole entry): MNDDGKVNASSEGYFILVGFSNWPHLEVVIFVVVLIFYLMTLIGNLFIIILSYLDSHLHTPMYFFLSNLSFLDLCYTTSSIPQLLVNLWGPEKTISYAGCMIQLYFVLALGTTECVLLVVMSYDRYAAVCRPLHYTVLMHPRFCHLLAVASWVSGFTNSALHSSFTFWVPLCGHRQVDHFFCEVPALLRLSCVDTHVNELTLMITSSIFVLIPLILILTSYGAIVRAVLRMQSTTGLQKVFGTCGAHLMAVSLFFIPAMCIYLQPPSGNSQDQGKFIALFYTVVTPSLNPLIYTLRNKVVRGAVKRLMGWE
Summed up:
as §1

Assay [11] addresses T11, OR2K2 (Homo sapiens) (UniProt Q8NGT1).
T11 sequence (whole entry): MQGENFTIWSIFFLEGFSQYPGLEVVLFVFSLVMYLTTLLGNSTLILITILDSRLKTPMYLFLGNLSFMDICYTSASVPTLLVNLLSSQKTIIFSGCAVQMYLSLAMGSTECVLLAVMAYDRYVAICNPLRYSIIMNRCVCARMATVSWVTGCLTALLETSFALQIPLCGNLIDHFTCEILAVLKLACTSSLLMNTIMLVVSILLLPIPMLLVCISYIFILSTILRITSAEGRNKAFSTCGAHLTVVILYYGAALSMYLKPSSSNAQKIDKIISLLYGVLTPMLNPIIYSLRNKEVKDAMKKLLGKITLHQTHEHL
Summed up: as §1

Assay [12] has as its system T12, OR2G2 L167P R236G.
T12 sequence (whole entry): T3 sequence (whole entry) with L167P, R236G
In a few lines: as §1

In assay [13] the test system is T13, OR2G3 I289V.
T13 sequence (whole entry): T4 sequence (whole entry) with I289V
Summed up:
as §1

Assay [14] relates to T14, OR2H2.
T14 sequence (whole entry): T7 sequence (whole entry) with L30F, A48V
Summed up: as §1

The test system of assay [15] is T15, OR2J1 L14I V182A.
T15 sequence (whole entry): T8 sequence (whole entry) with L14I, V182A
Summed up:
as §1

Assay [16] has as its system T16, OR2J2.
T16 sequence (whole entry): T9 sequence (whole entry) with H74Y, A111T, A146V, A218T
In a few lines:
as §1

Assay [17] relates to T17, OR2J3.
T17 sequence (whole entry): T10 sequence (whole entry) with V228I, I261M
Summed up:
as §1
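Also: active if original authors judged signal statistically different from baseline.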

Consider `CC(=O)c1c(C)c([N+](=O)[O-])c(C(C)(C)C)c([N+](=O)[O-])c1C`, for which the “odorant receptor agonist call” value in [1], in assay [2], in [3], in assay [4], in assay [5] and in [6] was “inactive” throughout. Also, the “odorant receptor agonist call” value in [7], in assay [8], in assay [9], in [10] and in assay [11] was “inactive” in each case.

Turning to `CCCC(C)C(=O)OCC` (stereo not given), the “odorant receptor agonist call” value in assay [3] was “inactive”.

On to `CCCC(S)CCOC(C)=O` (stereo not given), for which the “odorant receptor agonist call” value in assay [1], in assay [2], in [3], in assay [12], in [4] and in assay [13] was “inactive” throughout. The “odorant receptor agonist call” value in [5], in [6], in [7], in assay [14], in [8] and in assay [15] was “inactive” each time. Besides, the “odorant receptor agonist call” value in [16], in assay [10], in assay [17] and in assay [11] was “inactive” throughout.

Consider `CCC=C(C)C(O)CCCCC` (stereo not given), for which, in assay [3], the “odorant receptor agonist call” value is “inactive”.

In the case of `CC1CCCCCCCCCCCCC(=O)C1` (stereo not given), the “odorant receptor agonist call” value in [1], in assay [2], in [3], in assay [4], in assay [5] and in assay [6] was “inactive” in each case. In addition, the “odorant receptor agonist call” value in [7], in assay [8], in assay [9], in [10] and in assay [11] was “inactive” throughout.

Consider `CCC(=O)C=CC1C(C)=CCCC1(C)C` (stereo not given), for which the “odorant receptor agonist call” value in assay [3] was “inactive”.

Consider `CC1=C(O)C(=O)OC1C` (stereo not given), for which the “odorant receptor agonist call” value in assay [1], in assay [2], in assay [3], in assay [12], in assay [4] and in [13] was “inactive” each time. Also, the “odorant receptor agonist call” value in assay [5], in assay [6], in assay [7], in assay [14], in assay [8] and in assay [15] was “inactive” each time. For the same molecule, the “odorant receptor agonist call” value in assay [16], in assay [10], in assay [17] and in [11] was “inactive” in each case.

Consider `CCC1OC(C)=C(O)C1=O` (stereo not given), for which the “odorant receptor agonist call” value in [1], in assay [2], in assay [3], in assay [12], in assay [4] and in assay [13] was “inactive” throughout. The “odorant receptor agonist call” value in [5], in assay [6], in assay [7], in assay [14], in [8] and in assay [15] was “inactive” in each case. Besides, the “odorant receptor agonist call” value in [16], in [10], in assay [17] and in assay [11] was “inactive” each time.

With `C=CCOC(=O)COCCC(C)C`, the “odorant receptor agonist call” value in [3] is “inactive”.

As to `CC1=NC(C)C(C)S1` (stereo not given), the “odorant receptor agonist call” value in assay [1], in assay [2], in assay [3], in assay [12], in [4] and in assay [13] was “inactive” each time. The “odorant receptor agonist call” value in [5], in assay [6], in assay [7], in assay [14], in assay [8] and in [15] was “inactive” each time. For the same molecule, the “odorant receptor agonist call” value in [16], in assay [10], in [17] and in assay [11] was “inactive” each time.

As to `CCCCCC1C(=O)CCC1CC(=O)OC` (stereo not given), the “odorant receptor agonist call” value in [3] was “inactive”.

As to `CCCCC(S)C(C)CO` (stereo not given), the “odorant receptor agonist call” value in assay [1], in assay [2], in assay [3], in assay [4], in [5] and in [6] was “inactive” throughout. For the same molecule, the “odorant receptor agonist call” value in assay [7], in assay [8], in assay [9], in [10] and in assay [11] was “inactive” each time.

`CC=CC(=O)C1C(C)=CCCC1(C)C` (stereo not given): the “odorant receptor agonist call” value in assay [3] was “active”.

Consider `CC(C)CCCC(C)(C)O`, for which the “odorant receptor agonist call” value in assay [3] is “inactive”.

Turning to `CC(CO)CS` (stereo not given), the “odorant receptor agonist call” value in assay [1], in assay [2], in [3], in assay [4], in [5] and in assay [6] was “inactive” throughout. Further, the “odorant receptor agonist call” value in assay [7], in assay [8], in assay [9], in [10] and in assay [11] was “inactive” throughout.
